Experimental data gathered from unrelated publications.
Protocols differ between the studies behind these lines.
Medium: Caco-2

| SMILES | tested at | time | pH | Papp A→B [×10⁻⁶ cm/s] |
| --- | --- | --- | --- | --- |
| COc1cc(F)ccc1-c1ncnc(Nc2cccc(C[S@](C)(=N)=O)c2)n1 | 2 µM | 2 h | pH 7.2 | 3.5 |
| CC(C)c1cccc2c(-c3ccccc3)cc(-c3ccc(-c4ccc(C(=O)O)cc4)[nH]3)nc12 |  |  |  | 1.61 |
| CO[C@@H](C[C@H]1C(C)=CC[C@@H]2[C@]3(C)C[C@H](O[C@@H]4O[C@@H](C)[C@H](OC(=O)c5cccc(O)c5)[C@@H](O[C@@H]5O[C@H](CO)[C@@H](O)[C@H](O)[C@H]5NC(C)=O)[C@H]4O)[C@@H](O)C(C)(C)[C@H]3CC[C@]21C)[C@H](N)C(=O)O.O=C(O)C(F)(F)F | 5 µM | 1 h |  | 0.01 |
| O=C1C[C@@H](c2ccc(O[C@@H]3O[C@H](CO)[C@@H](O)[C@H](O)[C@H]3O)cc2)Oc2cc(O)ccc21 |  | 2 h |  | > 1 |
| C=CC(=O)Nc1cc(Nc2nccc(-c3cn(C)c4ccccc34)n2)c(OC)cc1N(C)CCN(C)C |  |  | pH 7.4 | 8.64 |
| CC(C)NCC(O)COc1cccc2ccccc12 (stereo not shown) | 5 µM | 1 h |  | 19.3 |
| CNC(=C[N+](=O)[O-])NCCSCc1ccc(CN(C)C)o1 |  |  |  | 0.4 |
| O=C(C1CCCCC1)N1CC(=O)N2CCc3ccccc3C2C1 (stereo not shown) |  |  |  | 38.4 |
| O=C(O)CCc1ccc(Oc2ccc(-c3noc(-c4ccc(O)cc4)n3)cc2)cc1 |  | 2 h | pH 7.4 | 18 |
| Cn1c(S)nc2c1c(=O)n(Cc1ccccc1)c(=O)n2C | 10 µM | 2 h |  | 10 |
| CC#Cc1cncc(-c2ccc3c(c2)[C@@]2(N=C(C)C(N)=N2)[C@]2(CC[C@H](OC)CC2)C3)c1 |  |  |  | 34.8 |
| COCCc1ccc(OCC(O)CNC(C)C)cc1 (stereo not shown) |  |  | pH 7.4 | 73.6 |
| C[C@H]1O[C@@H](O[C@H]2[C@@H](O)C[C@H](O[C@H]3[C@@H](O)C[C@H](O[C@H]4CC[C@@]5(C)[C@H](CC[C@@H]6[C@@H]5C[C@@H](O)[C@]5(C)[C@@H](C7=CC(=O)OC7)CC[C@]65O)C4)O[C@@H]3C)O[C@@H]2C)C[C@H](O)[C@@H]1O | 10 µM | 2 h | pH 7.4 | 0.11 |
| COCCc1ccc(OCC(O)CNC(C)C)cc1 (stereo not shown) |  |  |  | 16.6 |
| Nc1cc(N2CCCCC2)nc(N)[n+]1[O-] | 10 µM | 2 h | pH 7.4 | 4.18 |
| Cc1ncsc1-c1ccc(CNC(=O)[C@@H]2C[C@@H](O)CN2C(=O)[C@@H](NC(=O)C2(F)CC2)C(C)(C)C)c(OCCOc2ccc(CN3CCN(c4cc(-c5ccccc5O)nnc4N)CC3)cc2)c1 |  | 2 h | pH 7.2 | 2.2 |
